Experimental data published in ChEMBL document CHEMBL3739273, “Synthesis, biological activity evaluation and molecular docking studies of novel coumarin substituted thiazolyl-3-aryl-pyrazole-4-carbaldehydes” (Bioorg Med Chem Lett, 2015).
Converted amounts (≈) assume the structure as drawn. The source made the active and inactive calls. No cut-off for these calls is given here.

Tests used:
[1] = test system: Klebsiella pneumoniae; experiment: Bactericidal activity against Klebsiella pneumoniae ATCC 43816 after 24 hrs; assay type: functional; settings: ATCC 43816, 24 h, read-out: MBC99.9
Method in brief: (§1)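 MBC determined by a standard MBC protocol alongside the MIC, with values in µg/mL. Gentamycin sulfate and ampicillin were the references.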

[2] = n-Octanol-phosphate buffer partition coefficient, log P of the compound at pH 7.4 after 30 mins by shake flask method; assay type: physicochemical
Method in brief: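 Shake-flask partition between n-octanol and 50 mM phosphate buffer, pH 7.4. P calculated and expressed as logP.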

[3] = test system: Bacillus spizizenii; experiment: Antibacterial activity against Bacillus subtilis ATCC 6633 after 24 hrs by microtiter plate method; assay type: functional; settings: ATCC 6633, 24 h
Method in brief: (§2)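 Test concentrations reported in µg/mL. Gentamycin sulfate and ampicillin were the reference drugs.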

[4] = test system: Proteus vulgaris; experiment: Antibacterial activity against Proteus vulgaris ATCC 13315 after 24 hrs by microtiter plate method; assay type: functional; settings: ATCC 13315, 24 h; method in brief: as §2
[5] = biological target: T1, Cytochrome P450 2A6 (Homo sapiens, UniProt P11509); experiment: Inhibition of human microsomal CYP2A6; assay type: ADME
T1 sequence (P11509 whole entry): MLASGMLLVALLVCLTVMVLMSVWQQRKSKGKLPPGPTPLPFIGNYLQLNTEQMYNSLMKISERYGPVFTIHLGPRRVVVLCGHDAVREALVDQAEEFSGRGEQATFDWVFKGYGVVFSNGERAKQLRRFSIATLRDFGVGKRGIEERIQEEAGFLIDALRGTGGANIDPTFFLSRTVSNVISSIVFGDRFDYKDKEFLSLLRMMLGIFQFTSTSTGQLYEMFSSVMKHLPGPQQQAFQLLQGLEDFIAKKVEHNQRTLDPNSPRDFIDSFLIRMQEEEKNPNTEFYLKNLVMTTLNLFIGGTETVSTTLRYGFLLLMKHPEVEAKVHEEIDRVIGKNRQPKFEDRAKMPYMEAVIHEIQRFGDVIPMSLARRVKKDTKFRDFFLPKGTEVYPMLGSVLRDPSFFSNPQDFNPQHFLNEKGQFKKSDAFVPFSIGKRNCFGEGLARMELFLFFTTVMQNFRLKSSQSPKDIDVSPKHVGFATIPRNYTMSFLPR

[6] = test system: HeLa; experiment: Anticancer activity against human HeLa cells assessed as cell viability after 48 hrs by MTT assay; assay type: functional, cell-based
Method in brief: (§3)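 MTT cytotoxicity assay in human DU-145 prostate, MCF-7 breast and HeLa cervical cancer cell lines. Doxorubicin was the reference drug.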

[7] = test system: Bacillus spizizenii; experiment: Antibacterial activity against Bacillus subtilis ATCC 6633 assessed as growth inhibition at 100 ug/ml after 24 hrs by agar well diffusion method; assay type: functional, organism-based
Method in brief: (§4)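 Agar well diffusion. Compounds were tested at 10, 20, 100, 200 and 300 µg/mL, and the zone of inhibition was measured in mm. Gentamycin sulfate was the reference drug.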

[8] = test system: Bacillus cereus; experiment: Antibacterial activity against Bacillus cereus ATCC 14579 assessed as growth inhibition at 100 ug/ml after 24 hrs by agar well diffusion method; assay type: functional; method in brief: as §4
[9] = test system: HeLa; experiment: Induction of apoptosis in human HeLa cell assessed as nuclear condensation after 24 hrs by Hoechst 33258 staining based fluorescence microscopic analysis; assay type: functional
Method in brief: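 HeLa cells treated at 10 µM for 24 h, washed with PBS, then stained with Hoechst 33258 ([…]) for 20 min. Chromatin condensation imaged by fluorescence microscopy with a DAPI filter.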

[10] = test system: Klebsiella pneumoniae; experiment: Antibacterial activity against Klebsiella pneumoniae ATCC 43816 after 24 hrs by microtiter plate method; assay type: functional; settings: ATCC 43816, 24 h; method in brief: as §2
[11] = test system: Proteus vulgaris; experiment: Bactericidal activity against Proteus vulgaris ATCC 13315 after 24 hrs; assay type: functional; settings: ATCC 13315, 24 h, read-out: MBC99.9; method in brief: as §1
[12] = test system: HeLa; experiment: Anticancer activity against human HeLa cells assessed as cell viability at 10 uM after 48 hrs by MTT assay; assay type: functional, cell-based
[13] = test system: Bacillus cereus; experiment: Antibacterial activity against Bacillus cereus ATCC 14579 after 24 hrs by microtiter plate method; assay type: functional; settings: ATCC 14579, 24 h; method in brief: as §2
[14] = test system: Escherichia coli; experiment: Antibacterial activity against Escherichia coli ATCC 8739 assessed as growth inhibition at 100 ug/ml after 24 hrs by agar well diffusion method; assay type: functional; settings: ATCC 8739, 24 h, read-out: IZ; method in brief: as §4
[15] = test system: Escherichia coli; experiment: Bactericidal activity against Escherichia coli ATCC 8739 after 24 hrs; assay type: functional; settings: ATCC 8739, 24 h, read-out: MBC99.9; method in brief: as §1
[16] = test system: Bacillus spizizenii; experiment: Bactericidal activity against Bacillus subtilis ATCC 6633 after 24 hrs; assay type: functional; settings: ATCC 6633, 24 h, read-out: MBC99.9; method in brief: as §1
[17] = test system: Proteus vulgaris; experiment: Antibacterial activity against Proteus vulgaris ATCC 13315 assessed as growth inhibition at 100 ug/ml after 24 hrs by agar well diffusion method; assay type: functional; settings: ATCC 13315, 24 h, read-out: IZ; method in brief: as §4
[18] = test system: Staphylococcus aureus; experiment: Bactericidal activity against methicillin-resistant Staphylococcus aureus NCTC 13616 after 24 hrs; assay type: functional; settings: NCTC 13616, 24 h, read-out: MBC99.9
Method in brief: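 MBC determined by a standard MBC protocol run alongside the MIC determination. Gentamycin sulfate and ampicillin served as reference drugs.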

[19] = Anticancer activity against human DU145 cells assessed as cell viability after 48 hrs by MTT assay; assay type: functional, cell-based; settings: DU-145, 48 h; method in brief: as §3
[20] = test system: Staphylococcus aureus; experiment: Antibacterial activity against methicillin-resistant Staphylococcus aureus NCTC 13616 assessed as growth inhibition at 100 ug/ml after 24 hrs by agar well diffusion method; assay type: functional, organism-based
Method in brief: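 Agar well diffusion assay with compounds applied to wells at several concentrations, including the 100 level reported here. The zone of inhibition was measured in mm. Gentamycin sulfate was the standard drug.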

[21] = test system: Bacillus cereus; experiment: Bactericidal activity against Bacillus cereus ATCC 14579 after 24 hrs; assay type: functional; settings: ATCC 14579, 24 h, read-out: MBC99.9; method in brief: as §1
[22] = test system: Escherichia coli; experiment: Antibacterial activity against Escherichia coli ATCC 8739 after 24 hrs by microtiter plate method; assay type: functional; settings: ATCC 8739, 24 h; method in brief: as §2
[23] = test system: MCF7; experiment: Anticancer activity against human MCF7 cells assessed as cell viability after 48 hrs by MTT assay; assay type: functional, cell-based; settings: MCF7, 48 h; method in brief: as §3
[24] = test system: Klebsiella pneumoniae; experiment: Antibacterial activity against Klebsiella pneumoniae ATCC 43816 assessed as growth inhibition at 100 ug/ml after 24 hrs by agar well diffusion method; assay type: functional; settings: ATCC 43816, 24 h, read-out: IZ; method in brief: as §4
[25] = test system: Staphylococcus aureus; experiment: Antibacterial activity against methicillin-resistant Staphylococcus aureus NCTC 13616 after 24 hrs by microtiter plate method; assay type: functional; settings: NCTC 13616, 24 h

| Compound | MBC [1] | logD at 0.5 h [2] | MIC [3] | MIC [4] | Ki [5] | IC50 [6] | growth inhibition (GI) [7] | growth inhibition (GI) [8] | Activity [9] | MIC [10] | MBC [11] | MIC [13] | zone of inhibition at 100 µg/mL [14] | MBC [15] | MBC [16] | zone of inhibition at 100 µg/mL [17] | MBC [18] | IC50 [19] | growth inhibition (GI) [20] | MBC [21] | also measured |
| --- | --- | --- | --- | --- | --- | --- | --- | --- | --- | --- | --- | --- | --- | --- | --- | --- | --- | --- | --- | --- | --- |
| Cc1ccc(-c2nn(-c3nc(-c4cc5cc(Cl)cc(Cl)c5oc4=O)cs3)cc2C=O)cc1 | 150 µg/mL (≈ 311 µM) | 3.6 | 98.2 µg/mL (≈ 204 µM) | 105 µg/mL (≈ 218 µM) | 0.00257 µM | 5.75 µM | Active | Active | Active | 101 µg/mL (≈ 209 µM) | 210 µg/mL (≈ 435 µM) | 100 µg/mL (≈ 208 µM) | 18 mm | 150 µg/mL (≈ 311 µM) | 145 µg/mL (≈ 301 µM) | 18 mm | 230 µg/mL (≈ 477 µM) | 14.7 µM | Active | 150 µg/mL (≈ 311 µM) | growth inhibition (GI) [12]: Active; MIC [22]: 101 µg/mL (≈ 210 µM); IC50 [23]: 14.6 µM; zone of inhibition at 100 µg/mL [24]: 20 mm; MIC [25]: 116 µg/mL (≈ 240 µM) |
| Cc1ccc(-c2nn(-c3nc(-c4cc5cc(Br)cc(Br)c5oc4=O)cs3)cc2C=O)cc1 | 115 µg/mL (≈ 201 µM) | 3.34 | 92.4 µg/mL (≈ 162 µM) | 101 µg/mL (≈ 176 µM) | 0.00173 µM | 6.25 µM | Active | Active | Active | 79.1 µg/mL (≈ 138 µM) | 150 µg/mL (≈ 263 µM) | 72.8 µg/mL (≈ 127 µM) | 22 mm | 130 µg/mL (≈ 228 µM) | 150 µg/mL (≈ 263 µM) | 20 mm | 175 µg/mL (≈ 306 µM) | 10.8 µM | Active | 110 µg/mL (≈ 193 µM) | MIC [22]: 86.5 µg/mL (≈ 151 µM); IC50 [23]: 24.5 µM; zone of inhibition at 100 µg/mL [24]: 24 mm; MIC [25]: 106 µg/mL (≈ 185 µM) |
